From PMC3428732 (Analytical chemistry, 2012)
Square brackets hold non-standard residues; d marks the D form. Peptide text beside a SMILES is read from it. * marks the point of attachment. 6FAM = O=C1OC2(c3ccc(O)cc3Oc3cc(O)ccc32)c2cc(C(=O)*)ccc21; Phe(F5) = N[C@@H](Cc1c(F)c(F)c(F)c(F)c1F)C(=O)O; NMeR = CN[C@@H](CCCNC(=N)N)C(=O)O; NMeF = CN[C@@H](Cc1ccccc1)C(=O)O; βAla = NCCC(=O)O

What was measured:
[1] = biological target: PKBα kinase (Homo sapiens, UniProt P31749); experiment: in vitro kinase assay with purified PKBα; format: biochemical
In short: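 Active purified PKBα (6 nM) with N-terminally fluorescein-labelled peptide substrate (25 μM) at 30 °C. Buffer: 8 mM MOPS pH 7.0, 0.2 mM EDTA, 4 mM MgCl₂, 1 mM ATP. Aliquots were removed over time and stopped by heating at 90 °C for 4 min. Phosphorylation was quantified by CE-LIF. Triplicates used different enzyme aliquots on different days; mean ± SD.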

[2] = Peptide degradation in a HeLa cytosolic lysate; format: in vitro ADME, human; conditions: for half-life at 1 μM: human, HeLa cytosolic lysate
In short: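 Fluorescein-labelled peptide (1 μM) incubated at 37 °C with HeLa or LNCaP cytosolic lysate (3 mg mL⁻¹ total protein). Aliquots were quenched with HCl to 100 mM final; the 0 min point was acidified before peptide addition. Products were separated by CE-LIF, and fragments were identified by spiking in 250 nM standards. Initial rates were taken from the 0 and 5 min points, normalised to cytosolic protein (zmol pg⁻¹ s⁻¹). Triplicates used different lysates; mean ± SD.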

[3] = tested on: PKB activity in single LNCaP cells; experiment: Peptide phosphorylation in single LNCaP cells; format: cell-based, human; conditions: LNCaP cells pre-incubated with 500 nM wortmannin (10 min), then loaded with VI-B, 5 min; n = 10

Sequence of PKBα kinase (P31749 whole entry): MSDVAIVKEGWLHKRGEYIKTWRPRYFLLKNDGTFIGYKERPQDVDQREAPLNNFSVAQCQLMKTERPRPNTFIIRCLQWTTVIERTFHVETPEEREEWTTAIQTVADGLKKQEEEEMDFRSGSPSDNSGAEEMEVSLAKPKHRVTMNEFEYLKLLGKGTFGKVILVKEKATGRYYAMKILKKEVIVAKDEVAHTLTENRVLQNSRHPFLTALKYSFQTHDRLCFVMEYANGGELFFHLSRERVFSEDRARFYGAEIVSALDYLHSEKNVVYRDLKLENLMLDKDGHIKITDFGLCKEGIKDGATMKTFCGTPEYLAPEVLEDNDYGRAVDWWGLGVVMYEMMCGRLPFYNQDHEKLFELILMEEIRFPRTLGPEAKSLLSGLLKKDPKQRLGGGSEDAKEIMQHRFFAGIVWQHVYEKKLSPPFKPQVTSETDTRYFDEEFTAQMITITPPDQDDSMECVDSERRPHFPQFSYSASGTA

| SMILES | half-life at 1 μM [2] [min] | other results |
| --- | --- | --- |
| C[C@H](NC(=O)[C@H](C)NC(=O)[C@H](CCCNC(=N)N)N(C)C(=O)[C@@H]1CCCN1C(=O)[C@H](CCCNC(=N)N)NC(=O)CNC(=O)c1ccc2c(c1)C1(OC2=O)c2ccc(O)cc2Oc2cc(O)ccc21)C(=O)N[C@H](C(=O)N[C@@H](Cc1ccccc1)C(=O)N[C@@H](C)C(=O)N[C@@H](CCC(=O)O)C(=O)NCC(N)=O)[C@@H](C)O [III-B, 6FAM-GRP-MeArg-AATFAEG] (6FAM-GRP[NMeR]AATFAEG-NH2) | 2 | fold longer t50%P than peptide I [1]: more than 50 X; 6-residue fragment (alanine-threonine bond hydrolysis), % of all peptide present ([2]; HeLa lysate, within 15 min): 92% |
| C[C@H](NC(=O)[C@H](C)NC(=O)[C@@H](CCCNC(=N)N)NC(=O)[C@@H]1CCCN1C(=O)[C@H](CCCNC(=N)N)NC(=O)CNC(=O)c1ccc2c(c1)C1(OC2=O)c2ccc(O)cc2Oc2cc(O)ccc21)C(=O)N[C@H](C(=O)N[C@@H](Cc1ccccc1)C(=O)N[C@@H](C)C(=O)N[C@@H](CCC(=O)O)C(=O)NCC(N)=O)[C@@H](C)O [III-D, 6FAM-GRP-DArg-AATFAEG] (6FAM-GRP[dR]AATFAEG-NH2) | 17 |  |
| C[C@H](NC(=O)[C@H](Cc1ccccc1)NC(=O)[C@@H](NC(=O)CCNC(=O)[C@H](C)NC(=O)[C@H](CCCNC(=N)N)N(C)C(=O)[C@@H]1CCCN1C(=O)[C@H](CCCNC(=N)N)NC(=O)CNC(=O)c1ccc2c(c1)C1(OC2=O)c2ccc(O)cc2Oc2cc(O)ccc21)[C@@H](C)O)C(=O)N[C@@H](CCC(=O)O)C(=O)NCC(N)=O [IV-A, 6FAM-GRP-MeArg-A-βAla-TFAEG] (6FAM-GRP[NMeR]A[βAla]TFAEG-NH2) | 14 |  |
| C[C@H](NC(=O)[C@H](Cc1ccccc1)NC(=O)[C@@H](NC(=O)[C@@H](C)NC(=O)[C@H](C)NC(=O)[C@H](CCCNC(=N)N)N(C)C(=O)[C@@H]1CCCN1C(=O)[C@H](CCCNC(=N)N)NC(=O)CNC(=O)c1ccc2c(c1)C1(OC2=O)c2ccc(O)cc2Oc2cc(O)ccc21)[C@@H](C)O)C(=O)N[C@@H](CCC(=O)O)C(=O)NCC(N)=O [IV-B, 6FAM-GRP-MeArg-A-DAla-TFAEG] (6FAM-GRP[NMeR]A[dA]TFAEG-NH2) | 32 |  |
| COC[C@H]1OC(=O)c2coc3c2[C@@]1(C)C1=C(C3=O)[C@@H]2CCC(=O)[C@@]2(C)C[C@H]1OC(C)=O [wortmannin, Wortmannin] |  | formation of phosphorylated product of VI-B [3]: 13% ± 12% |

The next lines start with results.

| half-life at 1 μM [2] [min] | SMILES | other results |
| --- | --- | --- |
| 37 | C[C@H](NC(=O)[C@H](Cc1ccccc1)NC(=O)[C@@H](NC(=O)[C@H](CCC(=O)O)NC(=O)[C@H](C)NC(=O)[C@H](CCCNC(=N)N)N(C)C(=O)[C@@H]1CCCN1C(=O)[C@H](CCCNC(=N)N)NC(=O)CNC(=O)c1ccc2c(c1)C1(OC2=O)c2ccc(O)cc2Oc2cc(O)ccc21)[C@@H](C)O)C(=O)N[C@@H](CCC(=O)O)C(=O)NCC(N)=O [IV-C, 6FAM-GRP-MeArg-A-Glu-TFAEG] (6FAM-GRP[NMeR]AETFAEG-NH2) |  |
| 14 | C[C@H](NC(=O)[C@H](Cc1ccccc1)NC(=O)[C@@H](NC(=O)[C@H](Cc1ccccc1)NC(=O)[C@H](C)NC(=O)[C@H](CCCNC(=N)N)N(C)C(=O)[C@@H]1CCCN1C(=O)[C@H](CCCNC(=N)N)NC(=O)CNC(=O)c1ccc2c(c1)C1(OC2=O)c2ccc(O)cc2Oc2cc(O)ccc21)[C@@H](C)O)C(=O)N[C@@H](CCC(=O)O)C(=O)NCC(N)=O [IV-D, 6FAM-GRP-MeArg-A-FTFAEG] (6FAM-GRP[NMeR]AFTFAEG-NH2) | fold faster t50%P than peptide III-B [1]: over 30 X |
| 2 | C[C@H](NC(=O)[C@H](Cc1ccccc1)NC(=O)[C@@H](NC(=O)[C@H](Cc1ccccc1)N(C)C(=O)[C@H](C)NC(=O)[C@H](CCCNC(=N)N)N(C)C(=O)[C@@H]1CCCN1C(=O)[C@H](CCCNC(=N)N)NC(=O)CNC(=O)c1ccc2c(c1)C1(OC2=O)c2ccc(O)cc2Oc2cc(O)ccc21)[C@@H](C)O)C(=O)N[C@@H](CCC(=O)O)C(=O)NCC(N)=O [IV-E, 6FAM-GRP-MeArg-A-MePhe-TFAEG] (6FAM-GRP[NMeR]A[NMeF]TFAEG-NH2) |  |
| 88 | C[C@H](NC(=O)[C@H](Cc1c(F)c(F)c(F)c(F)c1F)NC(=O)[C@@H](NC(=O)[C@H](Cc1ccccc1)NC(=O)[C@H](C)NC(=O)[C@H](CCCNC(=N)N)N(C)C(=O)[C@@H]1CCCN1C(=O)[C@H](CCCNC(=N)N)NC(=O)CNC(=O)c1ccc2c(c1)C1(OC2=O)c2ccc(O)cc2Oc2cc(O)ccc21)[C@@H](C)O)C(=O)N[C@@H](CCC(=O)O)C(=O)NCC(N)=O [V-A, 6FAM-GRP-MeArg-AFT-Phe(F5)-AEG] (6FAM-GRP[NMeR]AFT[Phe(F5)]AEG-NH2) |  |
| 895 | C[C@H](NC(=O)[C@H](CCCNC(=N)N)N(C)C(=O)[C@@H]1CCCN1C(=O)[C@H](CCCNC(=N)N)NC(=O)CNC(=O)c1ccc2c(c1)C1(OC2=O)c2ccc(O)cc2Oc2cc(O)ccc21)C(=O)N[C@@H](Cc1ccccc1)C(=O)N[C@H](C(=O)N[C@@H](Cc1ccccc1)C(=O)N[C@H](C)C(=O)N[C@@H](CCC(=O)O)C(=O)NCC(N)=O)[C@@H](C)O [V-B, 6FAM-GRP-MeArg-AFTF-DAla-EG] (6FAM-GRP[NMeR]AFTF[dA]EG-NH2) | fold greater t1/2 than peptide IV-D ([2]; HeLa lysate): over 60 X |
